# ChEMBL document CHEMBL2440030, “Insights into soluble guanylyl cyclase activation derived from improved heme-mimetics” (J Med Chem, 2013)
# Activity calls are given as the source filed them. The rule behind the calls is not given here.
# Species on record: Rattus norvegicus
# Test: Inhibition of soluble guanylyl cyclase in Wistar rat aortic smooth muscle cell assessed as reduction of cGMP accumulation at 1 uM after 15 mins by enzyme immunoassay
# Procedure, shortened: (§1)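 Confluent rat aortic smooth muscle cells were exposed to vehicle or compound (0.01−1 μM) for 15 min, alone or together with 1 μM BAY 58-2667. cGMP was then extracted and quantified. Values are means ± SEM, n = 4.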
row,Compound,inhibition [%]
1,O=C(O)CCCC(=O)N(CCc1ccccc1OCc1ccc(CCc2ccccc2)cc1)Cc1ccc(C(=O)O)cc1,80
2,O=C(O)CCCCC(=O)N(CCc1ccccc1OCc1ccc(CCc2ccccc2)cc1)Cc1ccc(C(=O)O)cc1,80
3,O=C(O)CCC(=O)N(CCc1ccccc1OCc1ccc(CCc2ccccc2)cc1)Cc1ccc(C(=O)O)cc1,80

# Species on record: Rattus norvegicus
# Test: Activation of soluble guanylyl cyclase in Wistar rat aortic smooth muscle cell assessed as increase of cGMP accumulation at 1 uM after 15 mins by enzyme immunoassay
# Procedure, shortened: as §1
row,Compound,Activity
1,O=C(O)CCCC(=O)N(CCc1ccccc1OCc1ccc(-c2ccc(OCc3ccccc3)cc2)cc1)Cc1ccc(C(=O)O)cc1,Active
2,O=C(O)CCCCN(CCc1ccccc1OCc1ccc(-c2ccc(OCc3ccccc3)cc2)cc1)Cc1ccc(C(=O)O)cc1,Active
3,O=C(O)CCCN(CCc1ccccc1OCc1ccc(CCc2ccccc2)cc1)Cc1ccc(C(=O)O)cc1,inactive
4,O=C(O)CCCCCN(CCc1ccccc1OCc1ccc(CCc2ccccc2)cc1)Cc1ccc(C(=O)O)cc1,inactive
5,COc1ccc(COc2ccc(-c3ccc(COc4ccccc4CCN(CCCCC(=O)O)Cc4ccc(C(=O)O)cc4)cc3)cc2)cc1,Active
6,O=C(O)CCCCN(CCc1ccccc1OCc1ccc(-c2ccc(Oc3ccccc3)cc2)cc1)Cc1ccc(C(=O)O)cc1,Active

# Species on record: Rattus norvegicus
# Test: Activation of soluble guanylyl cyclase in Wistar rat aortic smooth muscle cell assessed as increase of cGMP accumulation after 15 mins by enzyme immunoassay
# Procedure, shortened: as §1
row,Compound,Activity
1,O=C(O)CCCCN(CCc1ccccc1OCc1ccc(-c2ccc(Oc3ccccc3)cc2)cc1)Cc1ccc(C(=O)O)cc1,Dose-dependent effect
